Reference: ChEMBL document CHEMBL1158377, “Phenylpyrrole derivatives as neural and inducible nitric oxide synthase (nNOS and iNOS) inhibitors” (Eur J Med Chem, 2009)
Active and inactive are the calls of the source. The calls are words filed in the database; no cut-off is given here.

Key:
[1] = target: Nitric oxide synthase 1 (Homo sapiens) (UniProt P29475); assay: Inhibition of nNOS
[2] = target: T1, Nitric oxide synthase, inducible (Mus musculus) (UniProt P29477); assay: Inhibition of cytosolic iNOS in stantia nigra isolated from MPTP-induced parkinson's disease C57/Bl6 mouse model assessed as L-[3H]citrulline per mg of protein at 20 mg/kg, b.w 1 hr before MPTP challenge after 32 hrs by liquid scintillation spectroscopy; format: organism-based; parameters: dose 20 mg/kg
T1 sequence (whole entry): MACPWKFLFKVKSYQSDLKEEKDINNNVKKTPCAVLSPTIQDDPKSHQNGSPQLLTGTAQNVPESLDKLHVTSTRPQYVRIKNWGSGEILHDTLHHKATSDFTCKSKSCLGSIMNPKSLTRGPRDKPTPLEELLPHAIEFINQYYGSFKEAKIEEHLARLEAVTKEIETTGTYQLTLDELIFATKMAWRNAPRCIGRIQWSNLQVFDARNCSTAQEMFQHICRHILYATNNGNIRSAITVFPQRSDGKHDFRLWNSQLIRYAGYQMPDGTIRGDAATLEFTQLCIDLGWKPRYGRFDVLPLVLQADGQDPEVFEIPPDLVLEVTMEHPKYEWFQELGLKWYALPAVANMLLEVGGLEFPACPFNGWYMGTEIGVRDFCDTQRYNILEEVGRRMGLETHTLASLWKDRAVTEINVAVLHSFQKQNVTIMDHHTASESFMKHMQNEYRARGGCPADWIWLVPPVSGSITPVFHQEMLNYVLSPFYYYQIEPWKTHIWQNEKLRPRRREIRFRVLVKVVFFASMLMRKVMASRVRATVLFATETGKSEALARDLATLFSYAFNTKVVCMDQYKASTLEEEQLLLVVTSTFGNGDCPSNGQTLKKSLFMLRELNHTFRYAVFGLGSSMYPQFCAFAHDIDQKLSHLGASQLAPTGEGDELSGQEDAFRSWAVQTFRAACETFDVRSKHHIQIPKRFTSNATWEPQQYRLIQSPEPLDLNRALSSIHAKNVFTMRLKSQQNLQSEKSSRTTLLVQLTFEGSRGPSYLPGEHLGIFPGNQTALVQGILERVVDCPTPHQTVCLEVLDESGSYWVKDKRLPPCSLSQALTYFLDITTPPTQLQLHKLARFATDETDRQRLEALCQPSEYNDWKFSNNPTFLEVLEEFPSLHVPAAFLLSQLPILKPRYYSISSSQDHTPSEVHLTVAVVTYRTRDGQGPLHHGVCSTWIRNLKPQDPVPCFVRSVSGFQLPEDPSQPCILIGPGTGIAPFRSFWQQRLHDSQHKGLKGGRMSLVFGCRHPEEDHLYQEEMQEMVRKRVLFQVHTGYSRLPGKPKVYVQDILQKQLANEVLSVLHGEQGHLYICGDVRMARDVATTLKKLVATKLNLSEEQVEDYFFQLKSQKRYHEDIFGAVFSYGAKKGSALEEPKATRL
Outline: (§1)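 C57/Bl6 mice (22–28 g) given MPTP 15 mg/kg s.c. at 0, 2, 4, 6, 24, 26 and 28 h; single compound dose 20 mg/kg b.w. 1 h before first MPTP; controls got ethanol/saline vehicle. Killed 32 h after treatments; substantia nigra cytosol and mitochondria assayed by L-[3H]-citrulline formation, as pmol/mg protein/min. Seven experiments in triplicate, four SN each.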

[3] = target: T1, Nitric oxide synthase, inducible (Mus musculus); assay: Inhibition of inducible mitochondrial NOS in stantia nigra isolated from MPTP-induced parkinson's disease C57/Bl6 mouse model assessed as L-[3H]citrulline per mg of protein at 20 mg/kg, b.w 1 hr before MPTP challenge after 32 hrs by liquid scintillation spectroscopy; format: organism-based; parameters: dose 20 mg/kg; outline: as §1
[4] = target: Nitric oxide synthase 1 (Mus musculus) (UniProt Q9Z0J4); assay: Inhibition of constitutive mitochondrial NOS in stantia nigra isolated from MPTP-induced parkinson's disease C57/Bl6 mouse model assessed as L-[3H]citrulline per mg of protein at 20 mg/kg, b.w 1 hr before MPTP challenge after 32 hrs by liquid scintillation spectroscopy; format: organism-based; parameters: dose 20 mg/kg; outline: as §1
[5] = target: Nitric oxide synthase 1 (Mus musculus) (UniProt Q9Z0J4); assay: Inhibition of cytosolic nNOS in stantia nigra isolated from MPTP-induced parkinson's disease C57/Bl6 mouse model assessed as L-[3H]citrulline per mg of protein at 20 mg/kg, b.w 1 hr before MPTP challenge after 32 hrs by liquid scintillation spectroscopy; format: organism-based; parameters: dose 20 mg/kg; outline: as §1
[6] = Binding affinity to CaCAM
[7] = target: Nitric oxide synthase, inducible (Rattus norvegicus) (UniProt Q06518); assay: Inhibition of iNOS in LPS-treated Wistar rat lung tissue homogenate assessed as conversion of L-[3H]arginine to L-[3H]citrulline at 1 mM by liquid scintillation spectroscopy
Outline: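 iNOS induced in Wistar rats by LPS 20 mg/Kg i.v.; lungs taken 8 h later, homogenized in ice-cold Tris-HCl pH 7.6 with protease inhibitors, then incubated with 10 mM EDTA to remove nNOS activity. Conversion of L-[3H]-arginine to L-[3H]-citrulline at 37 °C for 30 min with NADPH, compound 1 mM final; Dowex separation, scintillation counting.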

[8] = target: Nitric oxide synthase 1 (Rattus norvegicus) (UniProt P29476); assay: Inhibition of nNOS in Wistar rat striata tissue homogenate assessed as conversion of L-[3H]arginine to L-[3H]citrulline at 1 mM by liquid scintillation spectroscopy; format: tissue-based; settings: Striatum
Outline: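 Male Wistar rats killed by cervical dislocation; fresh striata homogenized in Tris-HCl pH 7.6 with protease inhibitors, spun 1000g 5 min. Supernatant incubated 30 min at 37 °C with 10 µM L-arginine plus 50 nM L-[3H]-arginine, CaCl2, BH4, FAD, NADPH 0.75 mM final; compound 1 mM final in DMSO. Dowex-50W separation; citrulline by scintillation; NADPH-omitted blank subtracted. Three experiments in triplicate, four striata each.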

Nitric oxide synthase, inducible (Rattus norvegicus), sequence (Q06518 whole entry): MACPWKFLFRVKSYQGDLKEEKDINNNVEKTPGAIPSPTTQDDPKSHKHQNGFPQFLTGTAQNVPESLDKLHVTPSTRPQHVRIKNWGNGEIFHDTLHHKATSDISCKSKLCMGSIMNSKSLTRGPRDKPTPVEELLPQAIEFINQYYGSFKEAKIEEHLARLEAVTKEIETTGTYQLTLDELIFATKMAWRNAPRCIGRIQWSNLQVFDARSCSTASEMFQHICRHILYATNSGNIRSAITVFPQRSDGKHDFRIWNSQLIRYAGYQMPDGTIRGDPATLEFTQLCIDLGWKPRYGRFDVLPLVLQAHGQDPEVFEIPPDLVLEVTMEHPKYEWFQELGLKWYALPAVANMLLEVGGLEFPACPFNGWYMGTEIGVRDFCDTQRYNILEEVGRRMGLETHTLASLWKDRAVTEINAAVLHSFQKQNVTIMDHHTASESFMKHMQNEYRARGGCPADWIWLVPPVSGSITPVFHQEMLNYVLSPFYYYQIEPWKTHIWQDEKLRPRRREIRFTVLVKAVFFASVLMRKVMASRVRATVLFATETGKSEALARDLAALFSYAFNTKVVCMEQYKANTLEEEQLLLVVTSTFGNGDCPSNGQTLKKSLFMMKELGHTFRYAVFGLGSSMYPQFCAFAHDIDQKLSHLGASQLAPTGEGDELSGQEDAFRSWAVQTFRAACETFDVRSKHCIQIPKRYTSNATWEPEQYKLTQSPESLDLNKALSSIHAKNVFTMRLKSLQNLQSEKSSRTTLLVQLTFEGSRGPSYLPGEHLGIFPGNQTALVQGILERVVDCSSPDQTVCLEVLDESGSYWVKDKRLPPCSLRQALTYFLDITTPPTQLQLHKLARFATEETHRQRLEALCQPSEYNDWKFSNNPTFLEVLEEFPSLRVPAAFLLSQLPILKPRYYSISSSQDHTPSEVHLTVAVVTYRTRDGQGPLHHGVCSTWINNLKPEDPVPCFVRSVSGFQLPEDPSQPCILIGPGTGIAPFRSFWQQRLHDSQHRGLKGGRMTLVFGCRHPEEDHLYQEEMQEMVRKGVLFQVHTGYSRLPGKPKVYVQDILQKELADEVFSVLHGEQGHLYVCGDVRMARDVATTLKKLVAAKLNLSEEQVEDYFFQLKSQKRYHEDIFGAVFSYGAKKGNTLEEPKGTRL
Nitric oxide synthase 1 (Mus musculus), sequence (Q9Z0J4 whole entry): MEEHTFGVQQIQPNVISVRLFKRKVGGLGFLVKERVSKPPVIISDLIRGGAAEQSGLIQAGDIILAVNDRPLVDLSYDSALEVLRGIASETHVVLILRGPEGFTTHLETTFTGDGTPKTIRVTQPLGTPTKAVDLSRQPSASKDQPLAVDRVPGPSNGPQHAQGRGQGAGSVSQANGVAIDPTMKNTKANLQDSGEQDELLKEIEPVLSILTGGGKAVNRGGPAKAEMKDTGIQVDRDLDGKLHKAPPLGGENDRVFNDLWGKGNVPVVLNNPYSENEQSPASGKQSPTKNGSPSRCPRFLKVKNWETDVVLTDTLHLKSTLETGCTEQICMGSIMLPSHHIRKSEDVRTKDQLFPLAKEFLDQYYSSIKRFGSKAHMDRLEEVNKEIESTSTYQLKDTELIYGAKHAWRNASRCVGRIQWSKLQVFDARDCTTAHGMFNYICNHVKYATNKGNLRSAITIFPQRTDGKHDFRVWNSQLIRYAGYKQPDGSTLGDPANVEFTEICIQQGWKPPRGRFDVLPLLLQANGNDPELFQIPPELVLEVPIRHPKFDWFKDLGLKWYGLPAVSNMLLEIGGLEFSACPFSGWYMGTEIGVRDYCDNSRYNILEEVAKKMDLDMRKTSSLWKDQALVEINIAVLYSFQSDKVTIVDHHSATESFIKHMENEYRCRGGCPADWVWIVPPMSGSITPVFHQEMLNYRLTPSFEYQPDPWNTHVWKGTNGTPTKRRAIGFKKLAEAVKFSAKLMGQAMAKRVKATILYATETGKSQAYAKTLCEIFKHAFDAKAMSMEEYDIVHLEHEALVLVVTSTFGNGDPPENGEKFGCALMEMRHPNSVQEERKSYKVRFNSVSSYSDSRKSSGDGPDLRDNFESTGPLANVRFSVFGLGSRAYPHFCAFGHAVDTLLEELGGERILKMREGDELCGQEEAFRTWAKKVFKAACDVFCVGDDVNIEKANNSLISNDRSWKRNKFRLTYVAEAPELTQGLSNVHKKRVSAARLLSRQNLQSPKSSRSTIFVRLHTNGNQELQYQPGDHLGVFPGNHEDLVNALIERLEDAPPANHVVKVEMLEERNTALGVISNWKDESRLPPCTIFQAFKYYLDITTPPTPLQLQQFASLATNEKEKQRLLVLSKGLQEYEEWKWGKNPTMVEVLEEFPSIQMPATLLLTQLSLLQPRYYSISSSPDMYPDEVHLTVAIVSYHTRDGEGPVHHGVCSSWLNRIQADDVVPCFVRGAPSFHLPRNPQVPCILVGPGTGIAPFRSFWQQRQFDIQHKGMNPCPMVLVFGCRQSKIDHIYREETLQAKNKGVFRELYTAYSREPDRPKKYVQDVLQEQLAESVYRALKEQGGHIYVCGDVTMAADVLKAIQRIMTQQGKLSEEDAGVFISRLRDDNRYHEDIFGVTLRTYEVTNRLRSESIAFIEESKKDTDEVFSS
Nitric oxide synthase 1 (Rattus norvegicus), sequence (P29476 whole entry): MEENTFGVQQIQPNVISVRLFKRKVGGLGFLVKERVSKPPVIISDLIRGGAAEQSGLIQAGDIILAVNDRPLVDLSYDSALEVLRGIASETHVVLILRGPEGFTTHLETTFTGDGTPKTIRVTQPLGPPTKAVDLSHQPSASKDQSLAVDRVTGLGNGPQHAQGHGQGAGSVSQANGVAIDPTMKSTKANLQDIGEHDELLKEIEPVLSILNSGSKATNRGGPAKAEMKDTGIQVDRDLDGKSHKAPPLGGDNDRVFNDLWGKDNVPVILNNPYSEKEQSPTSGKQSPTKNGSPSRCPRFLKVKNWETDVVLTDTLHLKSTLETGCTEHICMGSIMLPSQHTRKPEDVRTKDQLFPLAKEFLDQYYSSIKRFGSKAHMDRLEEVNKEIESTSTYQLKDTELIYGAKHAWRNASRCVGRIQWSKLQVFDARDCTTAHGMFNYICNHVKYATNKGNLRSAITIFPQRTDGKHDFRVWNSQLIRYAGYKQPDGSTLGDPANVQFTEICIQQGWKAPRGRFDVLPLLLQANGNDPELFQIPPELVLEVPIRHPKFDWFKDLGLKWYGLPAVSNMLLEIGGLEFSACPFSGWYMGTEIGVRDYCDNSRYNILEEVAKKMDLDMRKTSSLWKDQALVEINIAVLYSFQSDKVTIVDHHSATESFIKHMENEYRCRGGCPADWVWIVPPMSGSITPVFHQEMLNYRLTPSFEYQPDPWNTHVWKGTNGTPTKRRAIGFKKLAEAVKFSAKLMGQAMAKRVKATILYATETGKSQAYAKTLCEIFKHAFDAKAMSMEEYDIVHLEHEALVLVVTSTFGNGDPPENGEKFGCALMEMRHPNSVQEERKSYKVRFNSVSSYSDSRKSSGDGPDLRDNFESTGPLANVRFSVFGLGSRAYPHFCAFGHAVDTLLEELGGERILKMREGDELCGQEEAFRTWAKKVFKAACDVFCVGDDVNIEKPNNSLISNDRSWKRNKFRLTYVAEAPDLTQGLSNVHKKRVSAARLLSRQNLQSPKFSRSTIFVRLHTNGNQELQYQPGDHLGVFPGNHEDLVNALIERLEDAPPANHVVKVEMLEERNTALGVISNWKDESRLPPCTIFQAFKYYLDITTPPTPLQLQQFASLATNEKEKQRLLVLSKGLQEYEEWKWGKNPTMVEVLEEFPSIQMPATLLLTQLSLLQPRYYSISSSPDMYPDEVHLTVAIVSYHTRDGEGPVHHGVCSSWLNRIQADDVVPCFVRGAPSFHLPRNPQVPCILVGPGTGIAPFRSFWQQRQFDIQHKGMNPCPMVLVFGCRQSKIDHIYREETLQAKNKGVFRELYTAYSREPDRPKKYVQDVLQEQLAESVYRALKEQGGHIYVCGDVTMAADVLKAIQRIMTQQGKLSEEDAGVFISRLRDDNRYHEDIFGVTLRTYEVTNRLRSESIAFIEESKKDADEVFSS

Row | inhibition [1] | Activity [2] [pmol/min] | Activity [3] [pmol/min] | Activity [4] [pmol/min] | Activity [5] [pmol/min] | Activity [6] | inhibition [7] [%] | inhibition [8] [%] | SMILES
1 | Dose-dependent effect | 19 | 23.6 | 13.8 | 19.9 | – | – | – | COc1ccc2[nH]cc(CCNC(C)=O)c2c1
2 | – | – | – | – | – | inactive | 17.2 | 13.4 | Nc1ccccc1-c1ccc(C(=O)NC2CCCCC2)[nH]1
3 | – | – | – | – | – | inactive | -1.1 | 2.92 | Nc1ccccc1-c1ccc(C(=O)NC2CC2)[nH]1
4 | – | – | – | – | – | inactive | 7.53 | -0.01 | CCCCNC(=O)c1ccc(-c2ccccc2N)[nH]1
5 | – | 6.53 | 9.45 | 14.1 | 74.3 | inactive | 52.8 | 5.36 | Nc1ccccc1-c1ccc(C(=O)NC2CCCC2)[nH]1
6 | – | – | – | – | – | inactive | 6.78 | 43.5 | CCCNC(=O)c1ccc(-c2cc(OC)ccc2N)[nH]1
7 | – | – | – | – | – | inactive | 13.2 | – | CCCNC(=O)c1ccc(-c2ccccc2N)[nH]1
8 | – | – | – | – | – | inactive | 26.2 | 15.3 | COc1ccc(N)c(-c2ccc(C(=O)NC3CCCC3)[nH]2)c1
9 | – | – | – | – | – | inactive | 1.27 | 17.1 | CNC(=O)c1ccc(-c2cc(Cl)ccc2N)[nH]1
10 | – | – | – | – | – | inactive | 28.1 | 7.52 | Nc1ccccc1-c1ccc(C(=O)NCc2ccccc2)[nH]1
11 | – | – | – | – | – | inactive | 3.33 | 36.5 | CCCCNC(=O)c1ccc(-c2cc(Cl)ccc2N)[nH]1
12 | – | – | – | – | – | inactive | 20.5 | 4.15 | CCNC(=O)c1ccc(-c2ccccc2N)[nH]1
13 | – | – | – | – | – | inactive | 22.4 | 8.89 | COc1ccc(N)c(-c2ccc(C(=O)NCc3ccccc3)[nH]2)c1
14 | – | – | – | – | – | inactive | 16 | 9.56 | Cn1c(C(N)=O)ccc1-c1ccccc1N
15 | – | – | – | – | – | inactive | 5.34 | 34.5 | NC(=O)c1ccc(-c2cc(Cl)ccc2N)[nH]1
16 | – | – | – | – | – | inactive | 3.07 | 15 | NC(=O)c1ccc(-c2ccccc2N)[nH]1
17 | – | 5.78 | 7.46 | 9.95 | 65.5 | inactive | 32.7 | – | CNC(=O)c1ccc(-c2ccccc2N)[nH]1
18 | – | – | – | – | – | inactive | 8.95 | – | COc1ccc(N)c(-c2ccc(C(N)=O)[nH]2)c1
19 | – | – | – | – | – | inactive | 26.2 | – | CNC(=O)c1ccc(-c2cc(OC)ccc2N)[nH]1
20 | Dose-dependent effect | – | – | – | – | – | – | – | COc1ccc(N)c(C(=O)CC(NC(C)=O)C(=O)O)c1 (stereo unspecified)
21 | Dose-dependent effect | – | – | – | – | – | – | – | COc1ccc(N)c(C(=O)CCNC(C)=O)c1
22 | – | – | – | – | – | inactive | 2.8 | 33.4 | CCNC(=O)c1ccc(-c2cc(Cl)ccc2N)[nH]1
23 | – | – | – | – | – | inactive | 7.2 | 48.1 | Nc1ccc(Cl)cc1-c1ccc(C(=O)NC2CC2)[nH]1
24 | – | – | – | – | – | inactive | 20.1 | 8.44 | Nc1ccccc1-c1ccc(C(=O)NC2CCC2)[nH]1
25 | – | – | – | – | – | inactive | 21.4 | 32.5 | COc1ccc(N)c(-c2ccc(C(=O)NC3CC3)[nH]2)c1

Row | SMILES | inhibition [1] | Activity [2] [pmol/min] | Activity [3] [pmol/min] | Activity [4] [pmol/min] | Activity [5] [pmol/min] | Activity [6] | inhibition [7] [%] | inhibition [8] [%]
26 | CN1CC=C(c2ccccc2)CC1 | – | 29.4 | 43.8 | 25.9 | 83.7 | – | – | –
